The record followed here is ChEMBL document CHEMBL1156192, “N-((1-benzyl-1H-1,2,3-triazol-4-yl)methyl)arylamide as a new scaffold that provides rapid access to antimicrotubule agents: synthesis and evaluation of antiproliferative activity against select cancer cell lines” (J Med Chem, 2010).

A word on the pIC50: it is the negative decadic logarithm of the IC50, by convention in mol/L. Higher therefore signals a low IC50. One may read the MIC as the least concentration at which growth counts as inhibited. A lower MIC goes with inhibition by little substance.

pIC50: −log10 of the molar value. ≈ marks a conversion by molar mass, not a printed value. Calls of active or inactive are those of the source. The rule behind the calls is not given here.

Assay [1] can be described thus: Inhibition of tubulin polymerization at 10 uM. The method, boiled down:
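Tubulin added in PIPES pH 6.9 buffer with EGTA, MgCl2, 5% glycerol; compound at 10 µM final from DMSO. After 10 min on ice, GTP added, then polymerization followed by absorbance at 340 nm for 30 min at 37 °C. Paclitaxel and nocodazole at 10 µM final as controls.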

The subject of assay [2] is MCF7. The experiment in a line: Antiproliferative activity against human MCF7 cells after 72 hrs by crystal violet biomass reduction assay. The assay is classed as functional, cell-based. The settings on record: MCF7, 72 h. The procedure, abridged: (§1)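 Cells grown in α-MEM with 5% FBS at 37 °C, 5% CO2; 2,500 cells/well allowed 24 h before compound in DMSO, triplicates, ≥5 concentrations, 72 h exposure. Biomass read by crystal violet staining, Triton X-100 elution, OD 595 nm. IC50 from dose-response as 50% reduction in net cell mass versus vehicle, corrected with no-cell background.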

For a further assay, the system named is U-937. As to the kind of experiment: Antiproliferative activity against human U937 cells by sulforhodamine B assay. The assay is classed as functional, cell-based. The method, boiled down: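 U-937 cells in RPMI-1640 with 10% FBS and 1% Pen-Strep; 4 x 10^4 cells/well, compound in DMSO, replicates of 5, 72 h at 37 °C, 5% CO2. Fixed with cold TCA overnight at 4 °C. Stained 30 min with 0.057% SRB in 1% acetic acid; bound dye released in 10 mM Tris base, A510 read. Vehicle and cell-free wells set 100%/0% biomass; IC50 from logistic fit.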

Assay [3] concerns HeLa. As to the kind of experiment: Cell cycle arrest in human HeLa cells assessed as accumulation at G2/M cells at 5 uM after 18 hrs by flow cytometry. It counts as functional. The procedure, abridged:
(§2)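 HeLa in RPMI-1640 with 10% FBS, Pen-Strep; 8 x 10^5 cells in 4 mL dosed at 5 µM (0.05% DMSO final) for 18 h, triplicate. Harvested cells fixed in 70% ice-cold ethanol 1 h at -20 °C, RNase A treated 2 h, propidium iodide 50 µg/mL stained. DNA content by flow cytometry, 20,000 events, single cells gated on PI width vs area.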

Assay [4] has as its system HeLa. The experiment in a line: Cell cycle arrest in human HeLa cells assessed as accumulation at S phase at 5 uM after 18 hrs by flow cytometry. It counts as functional. The procedure, abridged: as §2
Background: Flow cytometry measures light scatter and fluorescence of single cells or particles in a stream.

Assay [5] concerns HeLa. The experiment in a line: Cell cycle arrest in human HeLa cells assessed as accumulation at G1 phase at 5 uM after 18 hrs by flow cytometry. It counts as functional. The method, boiled down: as §2
The subject of assay [6] is HeLa. As to the kind of experiment: Cell cycle arrest in human HeLa cells assessed as accumulation at G2 phase at 5 uM after 18 hrs by flow cytometry. The assay is classed as functional. The method, boiled down:
as §2

In assay [7] the test system is HeLa. The experiment in a line: Cell cycle arrest in human HeLa cells assessed as accumulation at G2/G1 phase at 5 uM after 18 hrs by flow cytometry. It counts as functional. The method, boiled down:
as §2

Assay [8] concerns Mycobacterium tuberculosis. The experiment in a line: Antimycobacterial activity against Mycobacterium tuberculosis H37Rv. The assay is classed as functional.
Assay [9] deals with HeLa. The experiment in a line: Change in cellular morphology of human HeLa cells assessed as interference in microtubule formation at 5 uM after 18 hrs by confocal microscopy. It counts as functional, cell-based. The procedure, abridged:
(§3)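 HeLa attached 3 h on cover slips, then 18 h with DMSO vehicle or 5 µM compound (0.05% DMSO final). Brief microtubule stabilizing buffer (PIPES pH 6.8), 0.5% glutaraldehyde fixation 10 min, NaBH4 quench, blocking; FITC anti-α-tubulin (1:50) with RNase A 2.5 h, then propidium iodide 50 µg/mL 15 min. Imaged by confocal microscopy.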

Assay [10] has as its system HeLa. The experiment in a line: Change in cellular morphology of human HeLa cells assessed as DNA condensation at 5 uM after 18 hrs using propidium-iodide staining by confocal microscopy. The assay is classed as functional, cell-based. The method, boiled down: as §3
The test system of assay [11] is HeLa. As to the kind of experiment: Change in cellular morphology of human HeLa cells assessed as microtubule disruption at 5 uM after 18 hrs using FITC-conjugated alpha-tubulin antibody by confocal microscopy. It counts as functional, cell-based. The method, boiled down:
as §3

Assay [12] concerns HeLa. The experiment in a line: Cell cycle arrest in human HeLa cells assessed as accumulation at M phase at 5 uM after 18 hrs by flow cytometry. The assay is classed as functional, cell-based. The method, boiled down: as §2
The subject of assay [13] is MCF7. As to the kind of experiment: Antiproliferative activity against human MCF7 cells by crystal violet biomass reduction assay. The settings on record: TDE = time-dependent effect. The assay is classed as functional, cell-based. The procedure, abridged: as §1

Consider `COC(=O)Nc1nc2cc(C(=O)c3cccs3)ccc2[nH]1`, for which the inhibition entry in assay [1] is “Active”.
In the assay on MCF7 [2], `O=C(NCc1cn(Cc2cccc(Oc3ccccc3)c2)nn1)c1ccccc1` showed a negative logarithm of the IC50 (pIC50) of 6.61.
In the case of `CC(=O)NCc1cn(Cc2cccc(Oc3ccccc3)c2)nn1`, the pIC50 in the assay with U-937 is 4.55; with MCF7 [2] it was 5.19. Moreover, the outcome with HeLa [3] was inactive. In addition, the Activity stood at 24.94% in the assay with HeLa [4], 53.85% in the assay on HeLa [5], 17.26% in the assay with HeLa [6] and 1.87% in the assay on HeLa [7].
In the case of `CCCCCCCCCCCCCCCC(=O)N(O)CCCC[C@H](NC(=O)[C@H]1COC(c2ccccc2O)=N1)C(=O)O[C@@H](C)CC(=O)N[C@H]1CCCCN(O)C1=O`, the MIC in assay [8] came out at 3.9 µM (≈ 3.13 µg/mL).
`O=C(OCc1ccccc1)[C@H]1COC(c2ccccc2OCc2ccccc2)=N1` returned an MIC in [8] of 4.2 µM (≈ 1.63 µg/mL). In the assay with MCF7 [2], this compound gave a pIC50 of less than 4.70.
For the compound `O=C(NCc1cn(Cc2cccc(Oc3ccccc3)c2)nn1)c1ccccn1`, the result with HeLa [9], in the assay on HeLa [10], in the assay with HeLa [11] and in the assay on HeLa [12] was Active. For the same compound, the values for the pIC50 with U-937 and with MCF7 [2] were 6.24 and 7.34, respectively. The Activity with HeLa [3] was more than 90%; in the assay with HeLa [4], 7.59%; in the assay on HeLa [5] it was 0.86%; in the assay on HeLa [6], 90.72%; with MCF7 [13], “tde”; with HeLa [7] it was 2%. For the same compound, in assay [1], the inhibition entry was “Active”.
With `COc1cc2c(c(OC)c1OC)-c1ccc(OC)c(=O)cc1[C@@H](NC(C)=O)CC2` [COLCHICINE], the pIC50 with U-937 is 8.10; with MCF7 [2], 7.87.
The compound `COc1ccc(C2=NC(C(=O)Nc3ccccc3O)CO2)cc1` (configuration not stated) came in with an MIC in assay [8] of 13 µM (≈ 4.06 µg/mL). This compound also gave a pIC50 with MCF7 [2] of less than 4.70.
Regarding `COc1cc2c(cc1O)CC[C@@H]1[C@@H]2CC[C@]2(C)[C@@H](O)CC[C@@H]12` [2-METHOXYESTRADIOL], the pIC50 was 5.54 with U-937 and 6.07 with MCF7 [2].
Take `CC(=O)O[C@H]1C(=O)[C@@]2(C)[C@H]([C@H](OC(=O)c3ccccc3)[C@]3(O)C[C@H](OC(=O)[C@H](O)[C@@H](NC(=O)c4ccccc4)c4ccccc4)C(C)=C1C3(C)C)[C@]1(OC(C)=O)CO[C@@H]1C[C@@H]2O`: in assay [1], the inhibition result is “inactive”.
